{"source": "ChEMBL document CHEMBL1921762", "about": "“Investigating the antimalarial action of 1,2,4-trioxolanes with fluorescent chemical probes” (J Med Chem, 2011)", "key": {"Plasmodium falciparum [1]": {"system": "Plasmodium falciparum", "test": "Antimalarial activity against Plasmodium falciparum FCB infected in human A-positive type erythrocytes after 72 hrs by SYBR Green I assay"}, "[2]": {"test": "Drug uptake in Plasmodium falciparum assessed as accumulation in small spherical structures in digestive vacuole at 500 nM", "format": "ADME", "conditions": "0.5 µM", "method_in_brief": "(§1)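 Mixed-stage P. falciparum cultures were exposed to 500 nM fluorescent probe for 10 min in RPMI at 37 °C. They were washed twice with PBS, viewed directly or after 0.2% saponin release, and imaged live by epifluorescence at 100X oil immersion, with phase contrast overlay.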"}, "[3]": {"test": "Drug uptake in Plasmodium falciparum […] lipid bodies assessed decrease in fluorescence at 500 nM pretreated with 500 nM unlabeled compound", "format": "ADME", "conditions": "0.5 µM", "method_in_brief": "(§2)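 Mid- to late trophozoite cultures were pre-treated for 10 min at 37 °C with 500 nM unlabeled trioxolane or 0.01% MeOH vehicle in warm complete medium. Medium was then replaced with 500 nM fluorescent trioxolane for 10 min. Cells were washed, saponin-released and examined by fluorescence microscopy. Labeled NLB were counted in ~10 random fields (~300 parasites per group) and normalised to parasite number. Results are % decrease versus MeOH, from 3 experiments with t test.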"}, "[4]": {"test": "Drug uptake in Plasmodium falciparum assessed as accumulation in […] lipid bodies at 500 nM in presence of methanol", "format": "ADME", "conditions": "0.5 µM", "method_in_brief": "as §2"}, "[5]": {"test": "Drug uptake in Plasmodium falciparum assessed as cytoplasmic accumulation at 500 nM", "format": "ADME, Cytoplasm", "conditions": "0.5 µM", "method_in_brief": "as §1"}, "Plasmodium falciparum [6]": {"system": "Plasmodium falciparum", "test": "Drug uptake in Plasmodium falciparum assessed as subcellular localization at 500 nM", "format": "ADME, organism-based", "conditions": "0.5 µM", "method_in_brief": "as §1"}, "[7]": {"test": "Drug uptake in Plasmodium falciparum assessed as accumulation in membranous structures at 500 nM", "format": "ADME", "conditions": "0.5 µM", "method_in_brief": "(§3)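 Mixed-stage P. falciparum cultures (strains FCB and 7G8, grown in human A+ or AB+ erythrocytes at 37 °C in supplemented RPMI 1640 under 90% N2/5% O2/5% CO2) were exposed to 500 nM probe for 10 min in RPMI at 37 °C. Cells were washed twice with PBS, viewed directly or after 0.2% saponin release, and imaged by 100X oil-immersion epifluorescence with phase contrast.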"}, "[8]": {"test": "Drug uptake in Plasmodium falciparum assessed as accumulation in nuclear lipid bodies at 500 nM", "format": "ADME", "conditions": "0.5 µM, in the assay text read “neutral lipid bodies” for “nuclear lipid bodies”", "method_in_brief": "as §3"}, "Plasmodium falciparum [9]": {"system": "Plasmodium falciparum", "test": "Induction of peroxidation of Plasmodium falciparum membrane-incorporated BODIPY at ring stage at 250 nM after 2.5 hrs by fluorescence microscopic analysis", "format": "functional, organism-based", "method_in_brief": "(§4)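 Cultures at each asexual stage were exposed at 37 °C for 2.5 h to 250 nM compound or 0.01% MeOH vehicle, then to 40 nM BODIPY 581/591 C11 for a further 30 min. Trophozoites were saponin-released; ring and segmenter stages were imaged in erythrocytes. Peroxidation was read as a red-to-yellow/green fluorescence shift by microscopy.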"}, "Plasmodium falciparum [10]": {"system": "Plasmodium falciparum", "test": "Induction of peroxidation of Plasmodium falciparum membrane-incorporated BODIPY at 250 nM after 2.5 hrs by fluorescence microscopic analysis", "format": "functional, organism-based", "method_in_brief": "as §4"}, "Plasmodium falciparum [11]": {"system": "Plasmodium falciparum", "test": "Induction of peroxidation of Plasmodium falciparum membrane-incorporated BODIPY at asexual stage at 250 nM after 2.5 hrs by fluorescence microscopic analysis", "format": "functional, organism-based", "method_in_brief": "as §4"}, "Plasmodium falciparum [12]": {"system": "Plasmodium falciparum", "test": "Induction of peroxidation of Plasmodium falciparum membrane-incorporated BODIPY at trophozoite stage at 250 nM after 2.5 hrs by fluorescence microscopic analysis", "format": "functional, organism-based", "method_in_brief": "as §4"}, "Plasmodium falciparum [13]": {"system": "Plasmodium falciparum", "test": "Antimalarial activity against Plasmodium falciparum K1 infected in human A-positive type erythrocytes after 72 hrs by SYBR Green I assay", "conditions": "K1, 72 h"}, "[14]": {"test": "Binding affinity to Plasmodium falciparum calcium-transporting ATPase"}}, "note": "The source made the active and inactive calls. No cut-off for these calls is given here.", "data": [{"molecule": "CN(C)c1cccc2c(S(=O)(=O)OC34CC5CC(C3)C3(OOC6(CCCCC6)O3)C(C5)C4)cccc12", "note": "(mixture of isomers)", "values": [{"measurement": "IC50", "setting": "Plasmodium falciparum [1]", "value": 17.9, "unit": "nM"}, {"measurement": "Drug uptake", "setting": "[2]", "value": "Active"}, {"measurement": "Drug uptake", "setting": "[3]", "value": "Not Active"}, {"measurement": "Drug uptake", "setting": "[4]", "value": "Active"}]}, {"molecule": "CN(C)c1cccc2c(S(=O)(=O)NCCCNC3CCC4(CC3)OOC3(O4)C4CC5CC(C4)CC3C5)cccc12", "note": "(mixture of isomers)", "values": [{"measurement": "IC50", "setting": "Plasmodium falciparum [1]", "value": 14.6, "unit": "nM"}, {"measurement": "Drug uptake", "setting": "[5]", "value": "Active"}, {"measurement": "Drug uptake", "setting": "Plasmodium falciparum [6]", "value": "Not Active"}]}, {"molecule": "CN(C)c1cccc2c(S(=O)(=O)OC34CC5CC(C3)C3(OCC6(CCCCC6)O3)C(C5)C4)cccc12", "note": "(mixture of isomers)", "values": [{"measurement": "IC50", "setting": "Plasmodium falciparum [1]", "value": 25000, "unit": "nM"}, {"measurement": "Drug uptake", "setting": "[7]", "value": "Not Active"}, {"measurement": "Drug uptake", "setting": "[8]", "value": "Not Active"}]}, {"molecule": "CC(C)(C)OC(=O)NCCCNC1CCC2(CC1)OOC1(O2)C2CC3CC(C2)CC1C3", "note": "(mixture of isomers)", "values": [{"measurement": "IC50", "setting": "Plasmodium falciparum [1]", "value": 12.6, "unit": "nM"}, {"measurement": "Activity", "setting": "Plasmodium falciparum [9]", "value": "Active"}, {"measurement": "Activity", "setting": "Plasmodium falciparum [10]", "value": "Active"}, {"measurement": "Activity", "setting": "Plasmodium falciparum [11]", "value": "Active"}, {"measurement": "Activity", "setting": "Plasmodium falciparum [12]", "value": "Active"}]}, {"molecule": "C[C@@H]1CC[C@H]2[C@@H](C)C(=O)O[C@@H]3O[C@@]4(C)CC[C@@H]1[C@]32OO4", "note": "[ARTEMISININ]", "values": [{"measurement": "IC50", "setting": "Plasmodium falciparum [1]", "value": 8, "unit": "nM"}]}, {"molecule": "CC(C)(N)CNC(=O)C[C@H]1CC[C@]2(CC1)OO[C@]1(O2)C2CC3CC(C2)CC1C3", "note": "[OZ277]", "values": [{"measurement": "IC50", "setting": "Plasmodium falciparum [13]", "value": 2.5, "unit": "nM"}, {"measurement": "Ki", "setting": "[14]", "value": 7.9, "unit": "µM"}]}]}
